Reference: the EternaBench riboswitch data

Tested on: MS2 coat protein
Assay: apparent Kd, MS2 coat protein; higher = weaker binding; RNA-MaP array; theophylline 2 mM where present
Procedure, shortened: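 Apparent Kd: the median of filtered binding-curve fits from single clusters. Designs were transcribed on Illumina sequencing-chip clusters by stalled E. coli RNA polymerase and titrated with SNAP-549-labelled MS2 coat protein from 0.7 or 1.5 nM, doubling to 3 µM, in 100 mM Tris-HCl pH 7.5, 80 mM KCl, 4 mM MgCl2, BSA, DTT, yeast tRNA and Tween-20. Each series ran without and then with constant ligand, and green signal was normalised to red-channel RNA signal and control-cluster median Fmax.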

[1] = designed as: ON switch for theophylline, no ligand
[2] = ligand present: theophylline, designed as: ON switch for theophylline
[3] = designed as: OFF switch for theophylline, no ligand
[4] = ligand present: theophylline, designed as: OFF switch for theophylline

Row | Sequence | apparent Kd [1] [nM] | apparent Kd [2] [nM] | apparent Kd [3] [nM] | apparent Kd [4] [nM]
1 | AAAAUAAAUAAAACGGGUAACAUGAAGGAUACCAGCCAGGAAACUGGCCCUUGGCAGCCUCUACAUGAGGAUCACCCAUGUCCCG | 445 | 35.7 |  | 
2 | AAACAUUGCUCAGAUACCAGACAUGAGGAUCACCCAUGUACCGAGGUACCCGAAAGGAAUGUCCCUUGGCAGCUGAGCAAUGAAA |  |  | 12 | 129
3 | AACAGGGCUUCCACGAAGCCCUAAGGUGAUACCAGCACAUGUAAGUGCCCUUGGCAGCACGGUACAUGAGGAUCACCCAUGUAGA | 50.3 | 366 |  | 
4 | AAGGUGAUCCCAGAUACCAGCUUAACAUGAGGAUCACCCAUGUUUGGGACGAAAGUCCCGGGCCCUUGGCAGCUGGGUUGCCAAG | 196 | 131 |  | 
5 | AAGGUGAUCCGUGAUACCAGCUCAACAUGAGGAUCACCCAUGUAAGCCUGGAAACAGGCGAGCCCUUGGCAGCACGGUAAUAAUA | 11.9 | 13.8 |  | 
6 | AAUAACAUGAGGAUCACCCAUGUAAAAGAUACCAGAGUGAUGAUCCUCCCUUGGCAGCUUAAACGCUAUUGGAAACAAUAGCGAA | 70.2 | 167 |  | 
7 | AAUAACAUGAGGAUCACCCAUGUAAAAGAUACCAGAUGCAUGAUGAUCCCUUGGCAGCUUAAACGCGAUUGGAAACAAUCGCGAA | 27.6 | 148 |  | 
8 | AAUCUGUCGGGUGAUACCAGCCUCGGCACAUCUCGUGCCGAACAUGAGGAUCACCCAUGUGGCCCUUGGCAGCACAUGACAAAUC | 381 | 85.3 |  | 
9 | ACAUGAGGAUCACCCAUGUCUGCCACUGAUACCAGCGGAUGCCAACGCCCUUGGCAGCAGAACAUGAGGAUCACCCAUGUAGGCA | 319 | 209 |  | 
10 | ACAUGAGGAUCACCCAUGUGCAGCACGGAUACCAGCGUCCUAGUGCGCCCUUGGCAGCCGGACAUGAGGAUCACCCAUGUGUGGG |  |  | 77.6 | 219
11 | ACAUGAGGAUCACCCAUGUGGCGACUUGAUACCAGACCCGCACUAGUCCCUUGGCAGCAACUACGUGUGGGACACCCAUGUGAAG |  |  | 20.8 | 33.7
12 | ACAUGAGGAUCACCCAUGUGGCGUCUUGAUACCAGACGAGAAGUAGUCCCUUGGCAGCAAAUACGUGAGGAUCACACAUGUGCGA |  |  | 23.2 | 37.3
13 | ACGAACGAUAGUGAUACCAGACGAACAUGAGGAUCACCCAUGUUAUACACAUGGUUUAUUGUCCCUUGGCAGCACUUUAAGUUCG |  |  | 147 | 89.6
14 | ACGUCACGUUUACUCGUGGUUUCGAUCGAUACCAGUAGCGAGAGUUACCCUUGGCAGCGACAUGAGGAUCACCCAUGUGCGAAGA |  |  | 11.8 | 15.9
15 | ACGUCUCGAAAACUCGUAGUAACUAUAGAUACCAGUAGCGAGAGUUACCCUUGGCAGCUACAUGAGGAUCACCCAUGUACGAGGA |  |  | 15.6 | 15
16 | ACUCGGUGUUUGUUGCUCCGAGUUUAUGAUACCAGUUAGUUUUAUGGCCCUUGGCAGCAUAGGACAUGAGGAUCACCCAUGUGUU | 31.7 | 53.8 |  | 
17 | ACUUUGUCGGGUGAUACCAGCCUCGGCAAAUCUCGUGCCGAACAUGAGGAUCACCCAUGUGGCCCUUGGCAGCACAUGACAACUC | 442 | 70 |  | 
18 | AGCAUUGUAACAGAUACCAGACUUUUAAUGCCUCUAAUAACAUGAGGAUCACCCAUGUAUGUCCCUUGGCAGCUGUUAUGAUGCA |  |  | 115 | 220
19 | AGCGACAUGCAUGAUACCAGCUACAUGAGGAUCACCCAUGUACGUCAGUAAUGACUGUGUAGCCCUUGGCAGCAUAGAGCAUGUU |  |  | 17.4 | 53.6
20 | AGCGCUAUGCAUGAUACCAGCUACAUGAGGAUCACCCAUGUGCGUCAGAAAUGACUGUGUAGCCCUUGGCAGCAUAAAGCAUGUA |  |  | 19.1 | 46.3
21 | AUAGUCUUGAGUGAUACCAGACUACAUGAGGAUCACCCAUGUUUCUUUUGGUUAUCAUGUGUCCCUUGGCAGCACGCAUGUAUAG |  |  | 16.4 | 65.8
22 | AUAUGAUCAUAUGAUACCAGAAAUGGUAUUCCUUUCUUUCUUACAUGAGGAUCACCCAUGUUCCCUUGGCAGCAUAUGAUCAUAU |  |  | 174 | 193
23 | AUAUGAUCAUGUGAUACCAGAAAUGGUAGUCCUCGCUGGAUUACAUGAGGAUCACCCAUGUUCCCUUGGCAGCAUAUGAUCAUAU |  |  | 66.6 | 751
24 | AUAUUAGACCUGGAUACCAGCGACAUGAGGAUCACCCAUGUAUGUGCAUCAGCCAUGAUAUGCCCUUGGCAGCCACCGAGGUCGU |  |  | 13.6 | 37.2
25 | AUCGCACCUGGUGAUACCAGCGUUUGCUCGUGACAUGAGGAUCACCCAUGUGGCCAGUGAUGCCCUUGGCAGCAUGGUCGGUGCA | 230 | 177 |  | 
